Bioassay records: PubChem, several laboratories
Shown are actives, neighbours in structure and some others; about 2.4% of the full set was active somewhere.
UBC13 inh: UBC13 polyubiquitin chain formation inhibitors, primary screen, biochemical, TR-FRET, uHTS; Ubiquitin-conjugating enzyme E2 N (Homo sapiens), P61088; inhibition, % at 20 µM; 330,000 tested, 0.47% active; in the data active = inhibition above about 45%, passing the limit was not always enough; inconclusive = no clear call, values can overlap the other calls
Target sequence (P61088 whole entry, looked up): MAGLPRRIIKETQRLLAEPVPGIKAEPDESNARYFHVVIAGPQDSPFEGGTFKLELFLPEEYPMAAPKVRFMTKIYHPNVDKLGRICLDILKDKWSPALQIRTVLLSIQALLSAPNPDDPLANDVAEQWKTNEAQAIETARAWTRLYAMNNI
TMEM16A inh: TMEM16A chloride channel inhibitors, primary screen, cell-based, HTS; Anoctamin-1 (Mus musculus), Q8BHY3; normalized B-score (activity score, 25-100; higher = stronger inhibition) at 10 µM; 310,000 tested, 1.2% active; AID 588511, 2011; HEK293 TMEM16A/YFP iodide influx fluorescence, ionomycin;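 active = ratio plate-corrected score three or more library SD toward inhibition, starting fluorescence score within five deviations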;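 also: score derived from kinetic fluorescence span divided by baseline fluorescence per well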
Apaf1 inhib: inhibitors of human Apaf-1 apoptosome, primary screen, biochemical, DEVD-Rh110 fluorescence, uHTS; AID 489030, 2010; Apoptotic protease-activating factor 1 (Homo sapiens), O14727; 330,000 tested, 0.71% active; inhibition, % at 20 µM; reconstituted apoptosome caspase-3 activity; active = inhibition of at least 40% at 20 µM;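 also: plate controls were DMSO wells for no effect and DEVD-CHO caspase inhibitor wells for full effect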
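Assay system – apoptosome proteins · Medium – Hepes buffer, pH 7.5 · Also added – cytochrome c with DEVD-Rh110 · Timing – 30 min compound preincubation, 50 min activation, room temperature · Detection – Rh110 fluorescence, excitation 480 nm, emission 540 nm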
DNA FID counter: compounds displacing fluorescent DNA intercalator, primary screen, artefact control for HCV NS3 helicase inhibitor project, biochemical, FID fluorescence. 290,000 tested, 0.17% active. AID 1845, 2009. inhibition, % at 7.9 µM. DNA fluorescent intercalator displacement; in the data active = inhibition above about 37%;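 also: 0% = vehicle and 100% = reference compound; higher means more ethidium bromide displaced from hairpin DNA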
ANO1 activ: TMEM16A chloride channel activators or potentiators, primary screen, cell-based, HTS. Anoctamin-1 (Mus musculus), Q8BHY3. HEK293 TMEM16A/YFP-H148Q/I152L, iodide quench fluorescence; stronger effect = lower value. B-score at 10 µM. 340,000 tested, 0.3% active. AID 623877, 2012;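 active = fluorescence-ratio B-score plate-corrected deviation score at least 3 library SD below zero, with starting fluorescence score within 5 deviations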;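 also: channel opened by trigger with iodide after compound preincubation; score built on the fluorescence ratio of max minus min over baseline; more negative score means more quench and so TMEM16A activation or potentiation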
Active calls of the source: *; i = inactive; ? = inconclusive; . = not tested or not shown.

SMILES | UBC13 inh | TMEM16A inh | Apaf1 inhib | DNA FID counter | ANO1 activ
C#CCOCCOCCOCCNc1nc(N2CCN(C(=O)[C@H]([C@@H](C)CC)n3cc([C@@H](N)Cc4ccc(O)cc4)nn3)CC2)nc(N2CCN(C(=O)[C@H](Cc3cc4ccccc4[nH]3)n3cc([C@@H](N)C(C)CC)nn3)CC2)n1 (some centres not stated) | 78* | i | 49* | 34 | .
C[N+]1(CC(=O)NNc2c3ccccc3nc3ccccc23)CCOCC1 | -318 | i | 6 | 43* | .
CCOC(=O)c1nn(-c2ccc(C)cc2)c(=O)cc1OCC(=O)N1CCN(c2ccccc2)CC1 | -7 | i | 13 | . | i
N#CC1=C(S)N(c2ccccc2)C2(CCCCC2)NC1=O | -11 | i | -3 | 3 | -5*
O=c1c2c3c(sc2nc2sc(C4CC4)nn12)CCCC3 | 10 | 25* | 10 | -1 | i
COc1ccccc1N1CCN(C2CCCN(C(=O)CN3CCCC3=O)C2)CC1 (configuration not stated) | 2 | i | -10 | -9 | i
CN1/C(=C\C=Nc2ccc3ccccc3c2)C(C)(C)c2ccccc21 | 5 | i | 25 | 5 | i
CCc1nn(CC(=O)NCCCN2CCc3ccccc3C2)c(=O)c2cc3sccc3n12 | 10 | 100* | 16 | 3 | i
Cc1ccc2nc3c(c(N)c2c1)CCN3c1ccccc1 | ? | i | 17 | 15 | i
Cc1cccc(C)c1NC(=S)N1CCOCC1 | 3 | i | -3 | 3 | i
O=C(O)c1cnc(-c2ccccc2)nc1Sc1ccc(Cl)cc1Cl | -13 | 100* | 26 | -27 | i
CN1CCN(c2ccc(Nc3ccnc4cc(Cl)ccc34)cc2)CC1 | 20 | i | -4 | 83* | i
COc1ccc(N=CC2=C(Nc3ccc(OC)cc3)c3c(C)nn(-c4ccccn4)c3CC2)cc1 | -44 | i | 93* | -24 | .
CCN1/C(=C2\C(=O)N(C)C(=S)N2C)C=Cc2cc(C)ccc21 | -308 | i | 4 | 6 | i
COc1ccccc1C(CNC(=O)CCNC(=O)c1ccccc1Cl)N1CCCC1 (configuration not stated) | -4 | i | -3 | . | i
CNC[C@H](Cc1cccc2ccccc12)NC[C@H](CCSC)NCC1CCC(C(C)(C)C)CC1 (some centres not stated) | 86* | . | 65* | . | .
CCc1nn(CC(=O)NCCCN2CCN(C)CC2)c(=O)c2cc3sccc3n12 | -6 | i | -7 | 9 | i
Cc1ccc(C(=O)N[C@@H](C)CN2C3=NC[C@H](C(C)C)N3C[C@H]2Cc2ccc(O)cc2)cc1Br | 42 | i | 15 | 12 | i
Cc1cccc(N2C(=O)c3cccc(Oc4ccc(Cl)cc4)c3C2=O)c1 | 4 | i | 16 | -6 | -7.3*
Cc1cc(N2CCN(S(=O)(=O)c3ccc(Cl)cc3)CC2)c2ccccc2n1 | -1 | 100* | 19 | 7 | i
CC[C@H](C)[C@H]1O[C@]2(CC[C@@H]1C)C[C@@H]1C[C@@H](CC=C(C)[C@@H](O[C@H]3C[C@H](OC)[C@@H](O[C@H]4C[C@H](OC)[C@@H](O)[C@H](C)O4)[C@H](C)O3)[C@@H](C)C=CC=C3CO[C@@H]4[C@H](O)C(C)=C[C@@H](C(=O)O1)[C@]34O)O2 | -14 | 25* | 31 | . | i
c1ccc2c(c1)CCN(c1ncnc3c1[nH]c1ccccc13)C2 | 4 | 100* | 28 | . | i
COc1ccc(NS(=O)(=O)c2ccc(C(=O)N3CCN(Cc4ccccc4)CC3)cc2)cc1 | -1 | 25* | 8 | -25 | i
CC(C)CCN1CCN(Cc2ccc(C#CC(C)(C)O)s2)CC1CCO (configuration not stated) | -11 | i | 5 | 18 | -8.5*
CC(C)n1c(Nc2ccccc2)nc2ccccc21 | 6 | i | 8 | 91* | i
SMILES | UBC13 inh | TMEM16A inh | Apaf1 inhib | DNA FID counter | ANO1 activ
C[C@H](NC(=O)c1nc[nH]c1C(=O)N1CCN(C(=O)OC(C)(C)C)CC1)c1ccccc1 | 1 | . | 8 | . | -7.2*
O=C(NNC(=O)c1cc(-c2ccccc2)nc2ccccc12)Nc1cccc(Cl)c1 | -4 | 100* | 23 | 6 | i
O=C(COc1ccc(Br)cc1)OCCN1CCCCC1 | -2 | i | 6 | 0 | i
Cc1ccc(Nc2c(F)c(F)c(F)c(F)c2C(=O)O)cc1 | -3 | 25* | -1 | -10 | i
O=c1c2cc(NC(=S)NCCN3CCCCCC3)ccc2nc2n1CCCCC2 | -4 | i | 12 | 1 | i
NC(=O)c1c(NC(=O)c2ccc([N+](=O)[O-])o2)sc2c1CCCC2 | -32 | i | 17 | 8 | i
O=C(Nc1ccc(NC(=O)c2ccc(S(=O)(=O)c3ccccc3)cc2)cc1)c1ccccc1 | -24 | i | -21 | 46* | i
CS(=O)(=O)Nc1ccccc1C(=O)Nc1cccc(Cl)c1 | 6 | 25* | -13 | 0 | i
COc1ccc(-c2cnc(N)nc2-c2ccc(OC)cc2O)cc1 | -9 | i | 7 | -8 | -17*
CCOc1ccccc1OCCCCCc1c(C)n[nH]c1C | 11 | i | 10 | -29 | i
COCCNC(=S)N1CCC(c2nc(-c3ccc(N(C)C)cc3)no2)CC1 | -4 | i | -9 | -19 | i
O=C(CCS(=O)(=O)c1ccccc1)N1CCN(c2ccc(F)cc2)CC1 | -11 | i | 0 | -23 | i
Cc1nn(CC(C)C)c2sc(C(=O)NC3CC(C)(C)NC(C)(C)C3)cc12 | -2 | i | -4 | 18 | i
CC[C@@H](C(=O)[C@@H](C)[C@@H](O)[C@H](C)CCc1ccc(C)c(O)c1C(=O)O)[C@H]1O[C@](CC)([C@H]2CC[C@](O)(CC)[C@H](C)O2)C[C@@H]1C | -23 | 100* | 11 | -18 | -5.5*
COc1ccccc1NC(=O)C(C)OC(=O)C1CC(=O)N(c2ccc3c(c2)OCCO3)C1 (configuration not stated) | 14 | i | -5 | -33 | i
COc1ccc(S(=O)(=O)Nc2ccccc2C(=O)NCc2ccco2)cc1 | 4 | i | 2 | -4 | i
O=c1c2ccccc2nc(COc2ccccc2)n1/N=C/c1cc([N+](=O)[O-])ccc1O | -31 | 100* | -8 | 5 | i
O=[N+]([O-])c1ccc2[nH]cc(S(=O)(=O)N3CCN(c4cccc(Cl)c4)CC3)c2c1 | -3 | i | 19 | 39* | i
COc1cc(C2CC(=O)Nc3ccccc3S2)cc(OC)c1OC (configuration not stated) | 8 | i | 2 | 89* | .
CCOc1ccc(CCNC(=O)c2ccc3c(=O)[nH]c4c(C(=O)NC(C)C)sc(=S)n4c3c2)cc1 | 6 | i | i | -24 | i
O=[N+]([O-])c1ccc(Oc2ccc(S(=O)(=O)N3CCCCC3)cc2)cc1 | 8 | 25* | 11 | -4 | i
Cc1cc(NC(=O)c2ccccc2F)nc2c1c(=O)oc1ccccc12 | 28 | i | -2 | -4 | i
O=C(CCCn1c(SCC(=O)c2ccc(F)cc2)nc2ccccc2c1=O)NCc1ccccc1 | 6 | 25* | 5 | -2 | i
